Only some compounds are listed: those with a hit (about 2.9% of all), similar ones and a draw of the others.
MC4R ag barr – agonists of human melanocortin 4 receptor (MC4R) beta-arrestin | P32245 | U2OS MC4R beta-arrestin complementation, luminescence; percent of melanotan II response, DMSO zero | activation, % at 8.9 µM | 360,000 compounds, 0.98% hits | AID 540308;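 active = activation above a per-plate cutoff, the mean activation of sample wells on that plate plus 3 SD, cut at about 8% in these data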
GalR3 antag – blocks the human galanin receptor 3; O60755; HEK293 GalR3-CNG cAMP membrane potential fluorescence; galR3 body fused to GalR1 C-terminus; inhibition, % at 3 µM; 360,000 compounds, 0.44% hits;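 active = inhibition above the screen-wide average plus 3 SD, cut at about 13% in these data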;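 note: forskolin and galanin both at EC90 stimulate the cells; cAMP rise reported by CNG channel membrane potential dye signal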
Target sequence (O60755 1-299 limits assumed): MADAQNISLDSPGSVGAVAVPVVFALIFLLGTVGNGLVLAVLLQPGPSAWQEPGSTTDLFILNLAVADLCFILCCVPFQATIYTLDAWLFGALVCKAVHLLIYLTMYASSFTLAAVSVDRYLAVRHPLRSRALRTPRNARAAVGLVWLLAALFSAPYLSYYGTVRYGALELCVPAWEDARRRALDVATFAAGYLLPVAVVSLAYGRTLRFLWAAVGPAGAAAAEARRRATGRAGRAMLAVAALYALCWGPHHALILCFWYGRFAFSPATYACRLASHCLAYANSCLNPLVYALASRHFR
Calb FLC – affects C. albicans growth with fluconazole. C. albicans CaCi-2 + fluconazole, Alamar Blue growth, 48 h. growth inhibition, % (no concentration beside the values). 300,000 compounds, 0.57% hits;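 active = growth inhibition above about 58% in most replicates, limit read from the data, passing the limit was not always enough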;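 note: all wells also contain fluconazole at 8 µg/ml as a sub-toxic cotreatment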
TAG inh – reduces triacylglycerol accumulation in H9c2 cells; Nile Red lipid (TAG) fluorescence; cells loaded with 200 µM oleic acid; 230,000 compounds, 0.66% hits; AID 651582; inhibition, % at 12.5 µM;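 active = pattern-corrected inhibition of lipid staining of at least 50% with the nuclear-stain viability signal not falling by more than 50%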
Efflux pump mplx – antifungal efflux pump inhibition, Nile Red retention; S. cerevisiae Candida pump triplex; inhibition, % at 10 µM; 330,000 compounds, 0.44% hits; AID 485275;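 active = plate passing quality check with inhibition over a set limit, or well fluorescence over plate mean plus 4 SD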;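 note: Nile Red retained in pooled yeast measured as flow cytometry median fluorescence; higher means more Nile Red kept so more efflux inhibition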
MC4R antag cAMP – human MC4R antagonism in cAMP assay. P32245. MC4R-expressing cells, MTII-stimulated cAMP, LANCE TR-FRET. inhibition, % at 6.5 µM. 360,000 compounds, 0.48% hits;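 active = inhibition above its plate's cutoff, the mean of tested wells on that plate plus 3 SD, cut at about 29% in these data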
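System: U2OS cells stably expressing human melanocortin 4 receptor (MC4R). Reagent: Melanotan II challenge after compound preincubation. Doses: 6.5 µM. Times: 30-min compound, 1-h challenge, 1-h detection, room temperature. Measured by: TR-FRET with Eu-cAMP and labeled anti-cAMP, 671 nm. Replicates: singlicate.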
Cmpd fluor yeast – counter-screen for efflux pump inhibitors: compound fluorescence; shares compounds with Efflux pump mplx; S. cerevisiae AD/pABC3, flow cytometry; fluorescence ratio to DMSO, % at 10 µM; 1,700 compounds, 4% hits; AID 588517;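 active = fluorescence ratio to DMSO above its plate's cutoff, the plate mean ratio plus 5 SD, cut at about 210% in these data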;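 note: unstained yeast with no Nile Red so the signal is compound autofluorescence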
Mdr1 pump inh – blocks the Candida albicans Mdr1 efflux pump in yeast; S. cerevisiae AD/CaMDR1, Nile Red efflux, flow cytometry; 1,700 compounds, 1% hits; inhibition, % at 10 µM; shares compounds with Efflux pump mplx; in the data active = inhibition above about 26%;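 note: higher means more Nile Red retained so more efflux inhibition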
CaCdr2 efflux inh – inhibitors of Candida albicans Cdr2 efflux pump. Nile Red retention ratio vs DMSO, % at 10 µM. shares compounds with Efflux pump mplx. 1,700 compounds, 4% hits. S. cerevisiae AD/CaCDR2, Nile Red retention, flow cytometry. AID 588520; in the data active = Nile Red retention ratio vs DMSO above about 190%;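 note: higher ratio means more blocking of Cdr2 efflux of the dye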
CaCdr1 efflux inh – Candida Cdr1 efflux pump inhibition | S. cerevisiae AD/CaCDR1, Nile Red efflux, flow cytometry | inhibition, % at 10 µM | AID 588522 | 1,700 compounds, 1% hits | shares compounds with Efflux pump mplx;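 active = inhibition above the screen-wide mean plus twice its standard deviation, cut at about 32% in these data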
Of the large screens only hits and unclear results are named; the others gave an inactive call (follow-up assays come after a bar, where shown).

O=C(/C=C/c1cccs1)Nc1ccc([N+](=O)[O-])cc1	none
Cc1ncc(C(=O)O)c(C(=O)O)c1N	Efflux pump mplx 5.5 (no result: TAG inh) | Cmpd fluor yeast inactive | Mdr1 pump inh inactive | CaCdr2 efflux inh inactive | CaCdr1 efflux inh inactive
Cc1ccc(N=C2NC(=O)/C(=C\c3cccs3)S2)cc1C	Efflux pump mplx 6.8 (no result: TAG inh) | Cmpd fluor yeast inactive | Mdr1 pump inh inactive | CaCdr2 efflux inh inactive | CaCdr1 efflux inh inactive
CCOC(=O)C1=CCN(S(=O)(=O)c2ccccc2F)C1c1cccc(C)c1 (configuration not stated)	none (no result: MC4R ag barr, Calb FLC, TAG inh, Efflux pump mplx, MC4R antag cAMP)
CCCCn1c(N)c(N(CC(C)C)C(=O)CN2C(=O)NC3(CC(C)CC(C)(C)C3)C2=O)c(=O)[nH]c1=O (configuration not stated)	Efflux pump mplx 0.9 | Cmpd fluor yeast inactive | Mdr1 pump inh inactive | CaCdr2 efflux inh inactive | CaCdr1 efflux inh inactive
O=C1C(Cc2ccccc2)Nc2ncnc(N3CCN(c4ccccc4)CC3)c2N1Cc1ccccc1 (configuration not stated)	none | Cmpd fluor yeast inactive | Mdr1 pump inh inactive | CaCdr2 efflux inh inactive | CaCdr1 efflux inh inactive
COc1ccc(CNC(=O)c2nc(S(=O)(=O)Cc3ccccc3)ncc2Cl)cc1	none (no result: TAG inh)
CC(C)NC(=O)Nc1ccc2c(c1)C(=O)N([C@H](C)CO)C[C@H](C)[C@@H](CN(C)Cc1ccc(C(F)(F)F)cc1)OCCCC[C@H](C)O2	none (no result: Calb FLC, Efflux pump mplx)
O=c1sc(N2CCN(c3ccccc3F)CC2)nc2ccsc12	none (no result: GalR3 antag)
C/C(=N\NC(=O)c1ccc([N+](=O)[O-])cc1)c1c(O)cc(C)oc1=O	none
O=C1CC(c2ccsc2)Sc2ccccc2N1 (configuration not stated)	none | Cmpd fluor yeast inactive | Mdr1 pump inh inactive | CaCdr2 efflux inh inactive | CaCdr1 efflux inh inactive
Cc1ccc(S(=O)(=O)c2nc(Nc3ccccc3N3CCOCC3)sc2Cl)cc1	Efflux pump mplx 7.5 (no result: TAG inh) | Cmpd fluor yeast inactive | Mdr1 pump inh inactive | CaCdr2 efflux inh inactive | CaCdr1 efflux inh inactive
O=C(N[C@H](Cc1ccccc1)C(=O)NCc1ccccn1)[C@H]1O[C@@H](n2ccc(=O)[nH]c2=O)[C@H](O)[C@@H]1O	none (no result: MC4R ag barr, Calb FLC, TAG inh, Efflux pump mplx, MC4R antag cAMP)
CCN(CC)c1ccc(/C=C/c2cccc[n+]2C)c(OC)c1	GalR3 antag 17.9, Calb FLC 77.5, Efflux pump mplx 20.6 (no result: TAG inh) | Cmpd fluor yeast active | Mdr1 pump inh inactive | CaCdr2 efflux inh inactive | CaCdr1 efflux inh inactive
Cc1ccc(S(=O)OCC(=O)Nc2cc(Cl)ccc2N2CCOCC2)cc1 (configuration not stated)	none (no result: TAG inh)
O=C(NCc1cccc(F)c1)Nc1nnc([C@H]2C[C@H](O)[C@@H](CO)O2)s1	none (no result: Calb FLC, Efflux pump mplx)
O=C(NCc1ccccc1)[C@@H]1CCCN1C(=O)[C@H]1CCCN1C(=O)c1ccccc1Cl	none (no result: MC4R ag barr, Calb FLC, TAG inh, Efflux pump mplx, MC4R antag cAMP)
CCOC(=O)c1ccccc1NC(=O)C1CC(=O)N(C2CCCCC2)C1 (configuration not stated)	Efflux pump mplx 6.2 | Cmpd fluor yeast inactive | Mdr1 pump inh inactive | CaCdr2 efflux inh inactive | CaCdr1 efflux inh inactive
CCCCCCCCCn1c2c(c(=N)c3c1CCC3)CCC2	none (no result: GalR3 antag)
O=C(Nc1cccc(C(F)(F)F)c1)C1Cc2c(-c3ccccc3)ccnc2O1 (configuration not stated)	none (no result: Calb FLC, Efflux pump mplx)
CCN1CCN(C(=O)c2cc(-c3cccnc3)nc3ccc(Br)cc23)CC1	none (no result: TAG inh)
Cc1nc(Nc2ccc(Cl)c(Cl)c2)sc1C(/C=C/c1ccc2c(c1)OCO2)=NNc1ccc([N+](=O)[O-])cc1[N+](=O)[O-]	none (no result: Calb FLC, Efflux pump mplx)
Cc1noc(C)c1COC(=O)CCCNC(=O)c1ccc(Cl)cc1	none
C=CC[C@@H](CC(=O)N[C@H](CO)Cc1ccccc1)C(=O)N[C@H](COC(=O)[C@H](CC=C)CC(=O)OC(C)(C)C)Cc1c[nH]c2ccccc12	none (no result: Calb FLC, Efflux pump mplx)
CCC(=O)N1CCN(c2ccc(NC(=S)NC(=O)COc3ccccc3)cc2)CC1	none
COc1cc2c(cc1OC)C(c1ccsc1)CC(=O)N2 (configuration not stated)	none

High-throughput results deposited in PubChem BioAssay by several laboratories.
